# Hck Nef HTS – blocks Nef-activated human Hck kinase | inhibition, % at 20 µM | 220,000 tested, 0.68% active | Recombinant Hck-YEEI plus Nef, Z-Lyte FRET kinase assay | P08631;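 active = Hck-Nef kinase inhibition above about 50%, limit read from the data; inactive = inhibition below that limit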
# Target sequence (P08631 whole entry, looked up): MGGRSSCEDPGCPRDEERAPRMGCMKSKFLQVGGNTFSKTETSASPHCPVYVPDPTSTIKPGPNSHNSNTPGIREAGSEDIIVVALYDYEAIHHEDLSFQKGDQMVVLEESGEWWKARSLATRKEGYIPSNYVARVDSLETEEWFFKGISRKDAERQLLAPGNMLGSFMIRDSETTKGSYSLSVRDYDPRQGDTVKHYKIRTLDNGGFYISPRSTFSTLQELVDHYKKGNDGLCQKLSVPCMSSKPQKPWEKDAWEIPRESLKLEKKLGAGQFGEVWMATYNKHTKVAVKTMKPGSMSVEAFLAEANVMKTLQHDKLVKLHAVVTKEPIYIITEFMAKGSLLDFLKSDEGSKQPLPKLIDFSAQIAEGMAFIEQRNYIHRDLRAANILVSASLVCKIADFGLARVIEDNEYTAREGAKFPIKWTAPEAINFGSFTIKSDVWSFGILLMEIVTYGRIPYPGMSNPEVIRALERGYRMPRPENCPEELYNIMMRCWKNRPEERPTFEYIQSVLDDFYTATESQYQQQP
# 14-3-3 Bad inh – disrupts binding of bovine 14-3-3 zeta to phospho-Bad peptide; TR-FRET 14-3-3zeta/Dy647-pBad peptide displacement, 1 h; 220,000 tested, 0.71% active; inhibition, % at 21.7 µM; AID 781;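 active = inhibition above about 70%, limit read from the data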
# p97 inhibitor – inhibitors of human p97 ATPase | inhibition, % at 8 µM | 220,000 tested, 0.42% active | AID 1481 | recombinant p97 ATPase, Kinase-Glo ATP luminescence, 3 h | P55072; in the data active = inhibition above about 15%
# eIF4E 4G PPI – inhibitors of eIF4E and eIF4G interaction in translation initiation. P63073+Q04637. TR-FRET eIF4E-eIF4GI(517-606) binding, 2 h. inhibition, % at 21.7 µM. 220,000 tested, 0.37% active. AID 782;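 active = inhibition above about 30%, limit read from the data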
# Calb biofilm kill – mixture kills Candida albicans biofilm cells; inhibition, % at 7.6 µM; 120,000 tested, 0.02% active; C. albicans biofilm persisters + clotrimazole, fluorescence viability; primary screen in compound mixtures of four per well;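 also: compounds exposed to preformed 24 h biofilms for 48 h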
#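 Incubation: 24 h biofilm formation, then 48 h compound exposure, 37 °C | Material: C. albicans biofilms | Buffer or medium: RPMI/MOPS medium, pH 7.0 | Measured by: 2-h Alamar Blue fluorescence, 535/590 nm excitation/emission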
# PERK inhibitor – inhibitors of human PERK kinase | Q9NZJ5 | CHO PERK-DD fusion, SEAP luminescence translation reporter | inhibition, % at 5.6 µM | 220,000 tested, 0.17% active;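 active = inhibition above the mean inhibition of all tested compounds plus 3 SD, set separately per screening campaign, cut at about 2.9% in these data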;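 also: PERK kinase domain activated by AP20187 dimerizer at 100 nM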
# Hck-Nef confirm – confirmation of Hck-Nef kinase inhibitors. shares compounds with Hck Nef HTS. Recombinant Hck-YEEI:Nef, Z-Lyte FRET kinase assay. calls only at 10 µM. 1,300 tested, 28% active. AID 463188;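 active = average inhibition of at least 50%, with Z-scores no higher than 3 in both the phospho-tyrosine peptide and fluorescence counterscreens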
# Hits are given with their value; . = inactive; / = no result shown; + = active, no number; [ ] = another dose, or the depositor's remark. Only some compounds are listed: those with a hit (about 2.2% of all), similar ones and a draw of the others.
SMILES,Hck Nef HTS,14-3-3 Bad inh,p97 inhibitor,eIF4E 4G PPI,Calb biofilm kill,PERK inhibitor,Hck-Nef confirm
CCC(=O)OC1(C)C(=O)C=C2C=C(c3ccsc3)OC=C2C1=O (stereo not drawn),65.1,.,/,.,.,/,+
Nc1cc(Cl)ccc1C(=O)OCC(=O)N1CCOCC1,.,.,.,.,.,.,/
Cc1c2c(n3c(nc4ccccc43)c1C#N)N(CCCN(C)C)CC2,54.1,.,.,.,.,.,.
O=c1[nH]c(-c2ccc3c(c2)OCO3)nc2c1sc(=S)n2-c1ccccc1,60.6,.,.,.,.,.,.
Clc1cccc(Cl)c1CNc1ccc(N2CCCC2)cc1,71,.,.,.,.,.,.
CS(=O)(=O)Nc1ccccc1C(=O)Nc1cc(Cl)cc(Cl)c1,.,.,.,.,/,.,/
COC(=O)c1ccc(NC(=O)C(=O)N2CCN(C(=S)NCCc3ccccc3)CC2)cc1,.,.,.,.,.,.,/
COc1ccccc1NS(=O)(=O)c1cccc(NC(=O)c2sc3ccccc3c2Cl)c1,154.2,.,.,.,.,.,.
COc1cccc(/C=N/NC(=O)NC2CCCCC2)c1O,.,.,.,.,.,.,/
COc1cc(/C=C/c2ccc3cccc(OC)c3n2)c(O)c([N+](=O)[O-])c1,69.5,.,.,.,.,.,+
O=C(CSc1nnc(-c2ccco2)c(-c2ccco2)n1)c1ccccc1,69,.,.,.,.,.,.
NC(=O)CC(NC(=O)Cc1cccc2ccccc12)c1ccc(NCCOc2ccccc2)c([N+](=O)[O-])c1 (stereo not drawn),53.1,.,/,.,.,/,.
Cc1ccc(NC(=O)Cn2c(O)c(N=NC(=O)c3ccncc3)c3ccccc32)cc1,.,.,.,.,.,.,/
NNC(=O)c1cc2sccc2s1,.,.,.,.,.,.,/
Cc1cccn2c(=O)c(/C=C(\C#N)C(=O)NCc3ccccc3)c(N3CCC(C(N)=O)CC3)nc12,.,.,.,.,.,.,/
Cn1c(=O)c2c(SCC(=O)Nc3nccs3)nc(C3CC3)nc2n(C)c1=O,.,.,.,.,.,.,/
COc1ccc(CN2CCN(C(=O)CC(C)C)CC2)c2ccccc12,.,83,.,.,/,.,/
COc1ccccc1NS(=O)(=O)c1ccc(Cl)c(NC(=O)c2sc3cc(Cl)ccc3c2Cl)c1,.,.,.,.,.,.,/
CCOc1ncccc1C(=O)OCC(=O)c1cc(OC)c(OC)c(OC)c1,.,.,.,.,.,.,/
COc1ccc(CCNC(=O)Cn2ccc3c(OC)cccc3c2=O)cc1OC,.,.,.,.,.,.,/
CC(=O)N1CCc2cc(Br)cc(S(=O)(=O)N3CCN(c4ccccn4)CC3)c21,.,/,.,/,/,.,/
Nc1ccc(Nc2nc(-c3cc4ccccc4oc3=O)cs2)cc1,.,.,.,.,.,.,/
CN1c2ccccc2Oc2nnc(Cl)cc21,.,.,.,.,.,.,/
COc1ccc(C(OC(=O)c2c(C)noc2C)C(=O)NC2CCCC2)cc1 (stereo not drawn),.,81.9,.,.,/,.,/
O=C(Nc1nccs1)c1cncc(Br)c1,.,.,.,.,.,.,/
SMILES,Hck Nef HTS,14-3-3 Bad inh,p97 inhibitor,eIF4E 4G PPI,Calb biofilm kill,PERK inhibitor,Hck-Nef confirm
CC(=O)Nc1nc(C)c(-c2csc(Nc3cccc([N+](=O)[O-])c3)n2)s1,50.9,87.0[fluorescence artefact?],.,.,/,.,.
COc1ccc(C(=O)N2CCC(N3CCN(c4ccccc4)CC3)CC2)cc1,.,89,.,.,/,.,/
C[C@H](NC(=O)c1[nH]cnc1C(=O)Nc1ccc(CNC(=O)OC(C)(C)C)cc1)C(=O)OC(C)(C)C,57.2,.,/,.,.,/,.
CCOc1cc(/C=C2\SC(=N)N(c3nonc3N)C2=O)ccc1OCC(N)=O,.,.,.,.,.,.,/
CCN1CCN(Cc2ccc(NC(=O)c3ccc(C)c(NC(=O)c4ccnnc4)c3)cc2C(F)(F)F)CC1,54.7,.,/,.,.,/,.
Cc1cc(C(=O)Nc2ncn(Cc3ccc(F)cc3)n2)ccc1[N+](=O)[O-],.,.,.,.,.,.,/
O=c1c(O)c(-c2ccc(O)cc2O)oc2cc(O)cc(O)c12,.,.,49,.,.,.,/
Cn1nc(OCC(=O)O)cc1C(F)(F)F,.,.,.,.,.,3.0,/
CCCCNC(=O)Oc1cc(CCl)on1,.,.,.,.,.,.,/
CC1CCc2c(C(=O)Nc3ccc(OC(F)(F)F)cc3)csc2C1 (stereo not drawn),.,.,.,.,.,.,/
COc1ccc(CC2(C)OC(c3ccc(C)c([N+](=O)[O-])c3)=NN2C(C)=O)cc1 (stereo not drawn),.,.,.,.,.,.,/
CCOC(=O)CSc1ncnc2c1cnn2-c1ccc(C)cc1,.,.,.,.,/,.,/
CCc1ccc2nc(NC(=O)c3ccc4c(=O)[nH]c(CN5CCOCC5)nc4c3)sc2c1,109,94[fluorescence artefact?],.,.,/,.,+
O=C(Nc1cccc(Oc2ccc(C(=O)O)c(C(=O)O)c2)c1)c1ccc(-c2ccccc2)cc1,66,.,.,.,.,.,.
COc1ccc(CN2CCOCCOCCOCC2)cc1,.,.,.,.,.,.,/
CN1c2ccsc2C(O)=C(C(=S)Nc2ccccc2)S1(=O)=O,.,.,.,.,/,.,/
Cc1cc(/C=C2\SC(=Nc3ccccc3)NC2=O)c(C)n1-c1ccc(S(N)(=O)=O)cc1,59,.,.,.,/,.,.
COC(=O)Cc1n[nH]c(=O)c2ccccc12,.,.,.,.,/,3.5,/
CCOC(=O)CSc1ncnc2c1cnn2-c1ccc(Cl)cc1,.,85.3,.,.,/,.,/
Cc1ccc(NNc2c(C)nc3ccccc3nc2=O)cc1,149.1,.,.,.,.,.,.
CCN1CCN(Cc2ccc(NC(=O)c3ccc(C)c(NC(=O)c4ccc5n[nH]nc5c4)c3)cc2C(F)(F)F)CC1,75.7,.,/,.,.,/,+
Cc1ccc(C(=O)NCC(=O)OCC(=O)NCC(F)(F)F)cc1,.,.,.,.,.,.,/
O=C(N=Nc1ccc(NOC(=O)c2ccccc2Br)cc1)c1ccccc1O,68.1,.,.,.,.,.,.
O=c1ccc(/C=C/c2ccccc2)nn1Cc1ccc(Cl)cc1Cl,.,.,.,.,/,.,/
CCSc1nnc(NC(=O)c2ccco2)s1,101.5,.,.,.,/,.,.
COc1ccc(/C=N/NC(=O)COc2cccc3cccnc23)cc1OC,54.2,.,.,.,.,.,.

# Screening results from PubChem BioAssay.
